Apaf-1 act: activators of human Apaf-1 apoptosome; actives 0.31% (n = 330,000); AID 489031; O14727; activity change, negative = activation, % at 20 µM; Apaf-1 apoptosome caspase-3 activation, DEVD-Rh110 fluorescence; stronger effect = lower value;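 active = activity change at or below -40% at 20 µM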
Target sequence (O14727 whole entry, looked up): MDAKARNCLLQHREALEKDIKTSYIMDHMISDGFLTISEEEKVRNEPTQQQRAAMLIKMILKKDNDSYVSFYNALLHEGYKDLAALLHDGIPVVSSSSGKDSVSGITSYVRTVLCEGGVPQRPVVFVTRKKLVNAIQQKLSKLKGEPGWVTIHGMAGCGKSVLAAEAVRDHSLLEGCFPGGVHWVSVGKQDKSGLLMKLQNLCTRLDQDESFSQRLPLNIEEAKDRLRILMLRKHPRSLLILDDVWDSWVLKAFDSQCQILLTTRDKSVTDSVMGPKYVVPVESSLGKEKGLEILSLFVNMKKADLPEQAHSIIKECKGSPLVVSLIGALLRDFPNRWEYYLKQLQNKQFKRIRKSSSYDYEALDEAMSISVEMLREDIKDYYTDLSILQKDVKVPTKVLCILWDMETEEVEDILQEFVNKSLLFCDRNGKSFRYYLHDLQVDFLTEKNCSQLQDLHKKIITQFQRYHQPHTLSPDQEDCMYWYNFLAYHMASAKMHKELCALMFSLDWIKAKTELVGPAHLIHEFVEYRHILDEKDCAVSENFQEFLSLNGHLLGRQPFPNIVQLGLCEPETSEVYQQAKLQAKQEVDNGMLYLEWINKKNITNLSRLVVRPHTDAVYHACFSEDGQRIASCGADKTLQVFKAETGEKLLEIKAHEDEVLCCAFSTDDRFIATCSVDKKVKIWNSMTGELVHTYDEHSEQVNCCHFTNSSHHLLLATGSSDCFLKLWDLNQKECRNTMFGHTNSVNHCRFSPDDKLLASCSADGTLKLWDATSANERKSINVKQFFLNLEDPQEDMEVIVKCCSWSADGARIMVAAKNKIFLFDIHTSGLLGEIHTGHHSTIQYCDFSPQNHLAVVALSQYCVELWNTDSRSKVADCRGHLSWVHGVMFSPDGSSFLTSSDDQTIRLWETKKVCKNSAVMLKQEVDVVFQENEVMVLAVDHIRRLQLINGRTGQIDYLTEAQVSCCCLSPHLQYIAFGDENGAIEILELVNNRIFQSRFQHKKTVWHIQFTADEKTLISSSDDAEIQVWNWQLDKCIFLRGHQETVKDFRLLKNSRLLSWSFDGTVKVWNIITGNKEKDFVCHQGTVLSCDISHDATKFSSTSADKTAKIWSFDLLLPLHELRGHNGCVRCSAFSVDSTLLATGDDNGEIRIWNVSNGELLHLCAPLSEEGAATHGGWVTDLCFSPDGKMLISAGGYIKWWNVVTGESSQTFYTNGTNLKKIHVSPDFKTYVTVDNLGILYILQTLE
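Schedule: 30 min preincubation, 50 min reaction, room temperature / System: biochemical Apaf-1 apoptosome reconstitution / Medium: 20 mM HEPES pH 7.5 with CHAPS, BSA / Evaluation: Caspase-3 cleavage activity downstream of Apaf-1 activation / Detection: Caspase-3-released Rh110 fluorescence, 540 nm emission, 480 nm excitation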
Rh110 act interf: Rh110 signal interference in Apaf-1 activator counter-screen; shares compounds with Apaf-1 act; Rh110 fluorescence interference, quenched caspase reaction, Ex480/Em540; fluorescence interference (activity change), % at 20 µM, hits read low; 980 tested, under 10 active; AID 504616;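 active = mean activity change at or below -40% when tested at 20 µM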
Apaf-1 act conf: Apaf-1 (human) activation, single-dose confirmed | shares compounds with Apaf-1 act | reconstituted apoptosome caspase-3 activity, DEVD-Rh110 fluorescence; stronger effect = lower value | activity change, negative = activation, % at 20 µM | actives 5% (n = 980);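 active = mean activity change at or below -40%, meaning activation of 40% or more, at 20 µM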
Fluor interf act: Apaf-1 activator counter-screen fluorescence artifact; 55 tested, under 10 active; fluorescence interference counterscreen, Apaf-1 activator assay; EC50, µM; shares compounds with Apaf-1 act; call rule not given here
Active calls of the source: *; · = no result shown. Only a sample is shown.

SMILES | Apaf-1 act | Rh110 act interf | Apaf-1 act conf | others
COc1ccc(CCNC(=O)CSc2nnc(-c3ccco3)c(-c3ccco3)n2)cc1OC | 42.5 | · | ·
COc1cc2c(C#N)c(N3CCCC3)nc(N)c2c(N)n1 | 83.8 | · | ·
CCOCCCNC(=O)COc1ccc(OC)cc1 | -293.3* | 11.9 | 11.9
CN(C)c1cccc2c1c(NS(=O)(=O)c1cn(C)cn1)nn2C | 61.9 | · | ·
C[C@H](CO)N1C[C@H](C)[C@@H](CN(C)Cc2ccc(Cl)c(Cl)c2)Oc2c(NC(=O)Cc3ccccc3)cccc2C1=O | 43.6 | · | ·
CCN(CC)C(=O)CSC(=Nc1ccccc1F)NC#N | -52.2* | 17.8 | 11.5
COC(=O)CCC(=O)OC1(C)C(=O)C2=CN(CCN3CCOCC3)C(c3ccc(OC)cc3)=CC2=C(Br)C1=O (stereo unspecified) | 85.9 | · | ·
COc1ccc2c3c(cccc13)N(C)N=C2C | 72.8 | · | ·
CCOc1ccc(NC(=S)Nc2cccc3cnccc23)cc1 | 95.5 | · | ·
CCOc1cc(/C=C2\C(=O)N(CCC#N)N=C2C)ccc1OCC(N)=O | 57.8 | · | ·
CCN(CC(=O)NCc1cccs1)C(=O)C1CC(=O)N(c2ccc(OC)cc2OC)C1 (stereo unspecified) | 51.4 | · | ·
COc1ccc2c(c1OC)C(=O)OC2C1c2c(cc3c(c2OC)OCO3)CCN1C (stereo unspecified) | 5.1 | · | ·
CC(=O)N1CCc2c(sc(NC(=O)c3cccc(N4C(=O)CCC4=O)c3)c2C(N)=O)C1 | 57.0 | · | ·
CCN(CC)S(=O)(=O)c1ccc(Cl)c(NC(=O)c2ccc(C#N)cc2)c1 | -270.3* | 5.7 | 16.1
O=C(Nc1nc2ccsc2c(=O)s1)c1ccco1 | -135.9* | 0.4 | -55.9* | Fluor interf act=>100
COC(=O)CCC(=O)OC1(C)C(=O)C2=CN(C3CCCC3)C(c3ccc(OC)cc3)=CC2=C(Br)C1=O (stereo unspecified) | 64.1 | · | ·
Cc1[nH]n(-c2ccccc2)c(=O)c1C(c1cccc([N+](=O)[O-])c1O)c1c(C)[nH]n(-c2ccccc2)c1=O | 87.8 | · | ·
CCCCC(CC)COC(=O)C(C#N)=C(c1ccccc1)c1ccccc1 (stereo unspecified) | -232.1* | 1.5 | 2.9
Cc1ccc(Nc2nc(N)c([N+](=O)[O-])c(NCc3ccco3)n2)cc1 | -443.2* | 13.4 | 17.0
Nc1nn2c(-c3ccccc3)cc(=O)[nH]c2c1N=Nc1ccc(O)cc1 | 40.6 | · | ·
O=C(c1ccc(Cn2c(=O)[nH]c3ccccc3c2=O)cc1)N1CCN(c2ccc(Cl)cc2)CC1 | 41.4 | · | ·
NC(=O)[C@@H]1CCCNc2c(I)cc([N+](=O)[O-])cc2C(=O)N[C@@H](CCCN=C(N)N)C(=O)N[C@@H](CCCN=C(N)N)C(=O)N1 | 40.8 | · | ·
CCC(CO)Oc1cc(NCc2ccccc2OC)c2ncn(C(C)C)c2c1 (stereo unspecified) | 60.6 | · | ·
C=CCNC(=O)c1c(N)n(-c2cccc(S(N)(=O)=O)c2)c2nc3ccccc3nc12 | 60.9 | · | ·
COc1ccccc1NC(=O)Nc1ccccc1C(N)=O | -630.4* | 5.5 | 6.5
SMILES | Apaf-1 act | Rh110 act interf | Apaf-1 act conf | others
Cc1cc(/C=N/n2cnnc2)c(C)n1-c1ccc(OCc2ccc(Cl)cc2Cl)cc1 | 45.6 | · | ·
Oc1ccc(C[C@H]2CNCCN2CCCCC2CCCCC2)cc1 | 40.6 | · | ·
CC(C(O)c1ccc(O)cc1)N1CCC(Cc2ccccc2)CC1 (stereo unspecified) | 1.8 | · | ·
C#CCOCCOCCOCCNc1nc(N2CCN(C(=O)[C@H]([C@@H](C)CC)n3cc(CCCCN)nn3)CC2)nc(N2CCN(C(=O)[C@H]([C@@H](C)CC)n3cc(CCCN=C(N)N)nn3)CC2)n1 | 46.0 | · | ·
C=C(C)C(=O)Nc1cccc(C2=NOC3(C2)C[C@H](C(N)=O)N(C(=O)c2ccccc2C(=O)c2ccccc2)C3)c1 (stereo partly specified) | -269.6* | 5.8 | -125.2* | Fluor interf act=>100
Cc1ccc(-c2nn3c(-c4ccco4)nnc3c3ccccc23)cc1S(=O)(=O)NCC1CCCO1 (stereo unspecified) | 66.1 | · | ·
COc1ccc(C2CC(c3ccc(OC)cc3)n3nc(NC(=O)c4ccco4)nc3N2)cc1 (stereo unspecified) | -329.7* | -8.5 | 15.3
Clc1nc(Nc2ccc(N3CCOCC3)cc2)c2ccccc2n1 | -393.5* | 5.9 | 6.2
c1csc(Cc2nn3c(-c4ccncc4)nnc3s2)c1 | 77.5 | · | ·
S=C(Nc1cccnc1)Nc1cccc2cnccc12 | 86.3 | · | ·
S=c1nc(-c2ccc(Cl)cc2)[nH][nH]1 | -396.0* | 8.3 | 13.8
Cc1cccc(/C=N/Nc2cc(N3CCOCC3)nc(N3CCOCC3)n2)c1 | 67.6 | · | ·
Cc1nc2sccn2c(=O)c1CCN1CCC(=C(c2ccc(F)cc2)c2ccc(F)cc2)CC1 | 42.3 | · | ·
OC(CNC1CCCc2ccccc21)COc1ccc2ccccc2c1 (stereo unspecified) | 47.2 | · | ·
O=C(CO/N=C/c1ccc(OC(F)F)cc1)NC1CCCC1 | -453.5* | 2.3 | 11.3
C=C(C)C(=O)Nc1cccc(C2=NOC3(C2)C[C@H](C(N)=O)N(C(=O)COc2ccc(Cl)cc2)C3)c1 (stereo partly specified) | -344.1* | 0.0 | -126.9* | Fluor interf act=>100
O=C(Nc1ccc2ccccc2n1)Nc1cccs1 | -58.3* | -1.4 | 13.7
CCOc1ccc(NC(=O)CN(C)S(=O)(=O)c2ccc(-c3ccc(=O)[nH]n3)s2)cc1 | -86.0* | 11.6 | 17.3
Cc1ccc(SC2=C(Sc3ccc(C)cc3)C(=O)c3ccccc3C2=O)cc1 | 64.3 | · | ·
Cc1[nH]n(-c2ccccc2)c(=O)c1C(c1ccc(O)c([N+](=O)[O-])c1)c1c(C)[nH]n(-c2ccccc2)c1=O | 87.2 | · | ·
O=C(c1ccccc1)N1CCCOC1c1ccccc1 (stereo unspecified) | -67.0* | 6.0 | 15.8
CN1CCc2nc(SCc3ccc(Cl)cc3)c(C#N)c(-c3cccs3)c2C1 | 83.1 | · | ·
C#CCOCCOCCOCCNc1nc(N2CCN(C(=O)CCCCCCCCCCNC(=O)[C@@H](CCSC)n3cc(CCO)nn3)CC2)nc(N2CCN(C(=O)CCCCCCCCCCNC(=O)[C@H]([C@@H](C)CC)n3cc(CCCCCN)nn3)CC2)n1 | 50.9 | · | ·
COc1ccc(NC(=O)c2ccc(-c3ccc(-c4noc(C)n4)cc3C)cc2)cc1N1CCN(C)CC1 | 56.9 | · | ·
CC1=CC(C)(C)NC(=S)N1C(C)c1ccccc1 (stereo unspecified) | -56.1* | -1.4 | 15.6
SMILES | Apaf-1 act | Rh110 act interf | Apaf-1 act conf | others
Cc1ccc(-c2csc3nc4c5ccccc5c(NCCCN(C)C)nn4c(=O)c23)cc1 | 41.9 | · | ·
N#Cc1c(N2CCCC(O)C2)nc(N)c2c(N)nc3c(c12)CC(=O)N3C12CC3CC(CC(C3)C1)C2 (stereo unspecified) | 97.8 | · | ·
CC(C)NC1=C(Cl)C(=O)c2ccccc2C1=O | 63.2 | · | ·
Cc1[nH]n(-c2ccccc2)c(=O)c1C(C[N+](=O)[O-])c1ccc(Br)cc1 (stereo unspecified) | 87.3 | · | ·
CCOc1cc(C2C(C(C)=O)=C(O)C(=O)N2CCc2c[nH]c3ccccc23)ccc1O (stereo unspecified) | 49.2 | · | ·
CCN1CCN(Cc2ccc(NC(=O)c3cc(NC(=O)c4cc5cccc(OC)c5o4)cc(OC)c3)cc2C(F)(F)F)CC1 | 63.1 | · | ·
Cn1nccc1C(=O)N1CCN(C23CC4CC(CC(C4)C2)C3)CC1 | -56.3* | 9.8 | 16.5
Cc1cnc(NC(=O)C2=C(O)c3ccccc3S(=O)(=O)N2C)s1 | -2.0 | · | ·
CCN(CC(=O)Nc1c(F)cccc1F)C(=O)CNC(=O)c1ccc2c(c1)OCO2 | 53.2 | · | ·

Screening results as filed in PubChem BioAssay.
